According to ChEMBL document CHEMBL1139646, “Sialyl Lewis(x) analogs based on a quinic acid scaffold as the fucose mimic” (Bioorg Med Chem Lett, 2005):
Active and inactive are the calls of the source. No cut-off for these calls is given here.

Assays:
Type in all cases: cell-based
[1] = target: T1, P-selectin (Homo sapiens) (UniProt P16109); assay: Inhibition of HL-60 cell adhesion to recombinant human Selectin P at 50 mM
T1 sequence (whole entry): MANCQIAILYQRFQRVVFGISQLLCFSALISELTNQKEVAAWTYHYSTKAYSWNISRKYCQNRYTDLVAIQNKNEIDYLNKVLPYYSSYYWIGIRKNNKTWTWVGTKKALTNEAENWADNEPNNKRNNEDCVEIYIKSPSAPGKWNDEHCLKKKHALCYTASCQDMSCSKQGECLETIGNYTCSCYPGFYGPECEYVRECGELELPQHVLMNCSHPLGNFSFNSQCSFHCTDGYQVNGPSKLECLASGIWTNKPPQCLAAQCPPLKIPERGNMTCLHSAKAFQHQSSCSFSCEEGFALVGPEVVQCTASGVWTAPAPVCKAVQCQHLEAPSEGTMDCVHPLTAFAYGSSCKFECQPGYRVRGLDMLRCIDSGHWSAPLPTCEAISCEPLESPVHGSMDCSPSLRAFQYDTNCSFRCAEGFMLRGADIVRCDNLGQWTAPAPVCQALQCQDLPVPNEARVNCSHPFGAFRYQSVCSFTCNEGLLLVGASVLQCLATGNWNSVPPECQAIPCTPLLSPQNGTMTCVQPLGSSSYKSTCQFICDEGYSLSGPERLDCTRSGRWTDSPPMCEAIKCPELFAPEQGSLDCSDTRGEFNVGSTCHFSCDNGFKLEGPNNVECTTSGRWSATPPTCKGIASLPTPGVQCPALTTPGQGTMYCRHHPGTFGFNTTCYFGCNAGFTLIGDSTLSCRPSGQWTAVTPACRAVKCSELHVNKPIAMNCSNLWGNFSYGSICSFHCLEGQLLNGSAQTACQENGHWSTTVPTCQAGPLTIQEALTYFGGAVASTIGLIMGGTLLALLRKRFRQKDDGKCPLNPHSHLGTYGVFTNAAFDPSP

[2] = target: T2, E-selectin (Homo sapiens) (UniProt P16581); assay: Inhibition of HL-60 cell adhesion to recombinant human Selectin E at 50 mM
T2 sequence (whole entry): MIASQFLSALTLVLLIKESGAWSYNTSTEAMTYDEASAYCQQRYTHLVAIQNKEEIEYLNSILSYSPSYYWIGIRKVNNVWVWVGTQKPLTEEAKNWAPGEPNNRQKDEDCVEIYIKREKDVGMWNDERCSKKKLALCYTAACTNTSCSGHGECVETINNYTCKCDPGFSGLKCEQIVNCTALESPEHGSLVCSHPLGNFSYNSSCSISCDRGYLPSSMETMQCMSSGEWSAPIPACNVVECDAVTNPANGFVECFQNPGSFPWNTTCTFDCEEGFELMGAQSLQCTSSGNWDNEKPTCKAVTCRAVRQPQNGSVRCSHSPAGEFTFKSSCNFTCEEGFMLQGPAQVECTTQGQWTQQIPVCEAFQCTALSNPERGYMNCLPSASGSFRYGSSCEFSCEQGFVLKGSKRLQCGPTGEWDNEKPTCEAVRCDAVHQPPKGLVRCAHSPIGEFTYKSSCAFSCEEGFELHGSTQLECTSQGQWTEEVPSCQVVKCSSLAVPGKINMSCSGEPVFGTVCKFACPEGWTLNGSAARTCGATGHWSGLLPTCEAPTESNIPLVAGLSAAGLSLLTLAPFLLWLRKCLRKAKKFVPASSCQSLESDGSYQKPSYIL
Summary of the method: (§1)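 Recombinant human E- or P-selectin was coated in DPBS at 3 µg/mL (150 ng per well) for 3 h and blocked 1 h with DPBS/1% BSA. Inhibitor, diluted from 10 mM DPBS stock into Hanks'/20 mM Hepes pH 7.2–7.4/0.2% glucose/1% BSA, was added with 10^5 HL-60 cells for 15 min at room temperature, then washed with CaCl2-containing buffer. Bound cells were lysed and myeloperoxidase was read with o-phenylenediamine/H2O2 for 1 h at A492. Percent inhibition is relative to the no-inhibitor control.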

[3] = target: T3, P-selectin (Homo sapiens, UniProt P16109); assay: Inhibition of HL-60 cell adhesion to recombinant human Selectin P; summary of the method: as §1
T3 sequence (P16109 whole entry): T1 sequence (whole entry)

[4] = target: T4, E-selectin (Homo sapiens, UniProt P16581); assay: Inhibition of HL-60 cell adhesion to recombinant human Selectin E; summary of the method: as §1
T4 sequence (P16581 whole entry): T2 sequence (whole entry)

[5] = target: T1, P-selectin (Homo sapiens); assay: Inhibition of HL-60 cell adhesion to recombinant human Selectin P at 50 mM; Not active up to 100 mM; summary of the method: as §1
[6] = target: T2, E-selectin (Homo sapiens); assay: Inhibition of HL-60 cell adhesion to recombinant human Selectin E at 50 mM; Not active up to 100 mM; summary of the method: as §1
[7] = target: T3, P-selectin; assay: Inhibition of HL-60 cell adhesion to recombinant human Selectin P; Not active up to 100 mM; summary of the method: as §1

Row | Compound | inhibition [1] | inhibition [2] | IC50 [3] | IC50 ([4]; read-out: IC50) | inhibition [5] | IC50 ([4]; hl-60) | inhibition [6] | IC50 [7]
1 | C[C@H](NC(=O)[C@]1(O)C[C@@H](O)[C@@H](O)[C@H](O)C1)C(=O)O | 8% | 30% | > 50 mM | > 50 mM | – | – | – | –
2 | O=C(O)CNC(=O)[C@]1(O)C[C@@H](O)[C@@H](O)[C@H](O)C1 | 38% | 38% | > 50 mM | > 50 mM | – | – | – | –
3 | O=C(O)CCCCCNC(=O)[C@]1(O)C[C@@H](O)[C@@H](O)[C@H](O)C1 | 14% | 31% | > 50 mM | > 50 mM | – | – | – | –
4 | O=C(O)[C@]1(O)C[C@@H](O)[C@@H](O)[C@H](O)C1 [QUINIC ACID] | – | – | – | – | inactive | Not Active | inactive | Not Active

The remaining compounds from weak to strong by IC50 [3], led by results:

Row | inhibition [1] | inhibition [2] | IC50 [3] | IC50 ([4]; read-out: IC50) | inhibition [5] | IC50 ([4]; hl-60) | inhibition [6] | IC50 [7] | Compound
5 | 83% | 40% | 40 mM | > 50 mM | – | – | – | – | O=C(O)CCCNC(=O)[C@]1(O)C[C@@H](O)[C@@H](O)[C@H](O)C1
6 | 86% | 43% | 21 mM | > 50 mM | – | – | – | – | O=C(O)CC[C@H](NC(=O)[C@]1(O)C[C@@H](O)[C@@H](O)[C@H](O)C1)C(=O)O
7 | 88% | 46% | 19.5 mM | > 50 mM | – | – | – | – | O=C(O)[C@H](CO)NC(=O)[C@]1(O)C[C@@H](O)[C@@H](O)[C@H](O)C1
8 | 92% | 44% | 19 mM | > 50 mM | – | – | – | – | CCC(C)[C@H](NC(=O)[C@]1(O)C[C@@H](O)[C@@H](O)[C@H](O)C1)C(=O)O (some centres not stated)
